Calls of active or inactive are those of the source. The rule behind the calls is not given here.
Tests used:
[1] = molecular target: Histone deacetylase 4 (Homo sapiens) (UniProt P56524); experiment: Inhibition of N-terminal GST-tagged/C-terminal His-tagged human HDAC4 (627 to 1084 residues) expressed in Sf9 insect cells using Boc-Lys(Tfa)-AMC as fluorogenic substrate at 10 uM preincubated for 60 mins followed by substrate addition and measured after 90 mins by microplate reader analysis relative to control; settings: time 150.0 min
Summary of the method: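 Recombinant human HDAC4 was preincubated with inhibitor for 60 min at 25 °C in Tris-HCl pH 8.0/BSA buffer. Boc-Lys(Tfa)-AMC (42.86 μM solution) was then added for 90 min at 37 °C, followed by trypsin for 30 min at 37 °C. Fluorescence was read at ex 355/em 460. Tested at least twice in duplicate.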

[2] = system: T1, Histone deacetylase 6 (Danio rerio), F8W4B7 [H574A]; experiment: Irreversible inhibition of Danio rerio HDAC6 H574A mutant catalytic domain 2 assessed as enzyme catalysed ring opening by measuring reduction in 2-(Benzylamino)pyrimidine-5-carbohydrazide formation at 100 uM incubated overnight by LC-MS analysis
T1 sequence (whole entry): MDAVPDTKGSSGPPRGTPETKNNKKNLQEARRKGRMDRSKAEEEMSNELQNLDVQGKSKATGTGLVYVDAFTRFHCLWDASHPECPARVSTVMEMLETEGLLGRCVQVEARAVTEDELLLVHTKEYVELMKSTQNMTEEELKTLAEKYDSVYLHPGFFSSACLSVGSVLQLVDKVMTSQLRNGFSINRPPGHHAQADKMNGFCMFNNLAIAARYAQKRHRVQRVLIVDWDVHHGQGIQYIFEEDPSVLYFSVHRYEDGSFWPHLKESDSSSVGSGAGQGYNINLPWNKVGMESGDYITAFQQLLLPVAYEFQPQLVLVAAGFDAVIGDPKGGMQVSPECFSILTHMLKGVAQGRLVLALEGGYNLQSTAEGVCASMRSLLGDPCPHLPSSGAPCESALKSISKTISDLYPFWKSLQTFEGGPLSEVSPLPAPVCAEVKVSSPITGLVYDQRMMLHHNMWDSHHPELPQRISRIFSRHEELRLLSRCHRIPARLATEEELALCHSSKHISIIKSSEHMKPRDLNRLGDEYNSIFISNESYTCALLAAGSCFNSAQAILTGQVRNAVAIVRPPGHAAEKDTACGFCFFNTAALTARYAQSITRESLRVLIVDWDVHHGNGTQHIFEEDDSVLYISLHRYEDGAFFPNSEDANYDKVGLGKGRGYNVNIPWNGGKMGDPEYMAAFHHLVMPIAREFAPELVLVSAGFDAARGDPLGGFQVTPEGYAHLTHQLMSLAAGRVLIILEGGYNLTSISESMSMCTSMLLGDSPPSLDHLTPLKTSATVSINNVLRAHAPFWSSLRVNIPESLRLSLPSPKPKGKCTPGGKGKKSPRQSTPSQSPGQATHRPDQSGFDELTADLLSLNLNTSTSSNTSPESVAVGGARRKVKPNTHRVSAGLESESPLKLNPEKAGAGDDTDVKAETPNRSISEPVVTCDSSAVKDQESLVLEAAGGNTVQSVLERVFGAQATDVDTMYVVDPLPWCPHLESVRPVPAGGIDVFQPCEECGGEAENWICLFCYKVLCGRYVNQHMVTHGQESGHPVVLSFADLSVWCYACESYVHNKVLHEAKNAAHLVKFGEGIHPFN
Summary of the method: (§1)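 Zebrafish HDAC6 CD2 mutants were made by site-directed mutagenesis and expressed in BL21(DE3). Enzyme at 50 μM was incubated overnight with 100 μM inhibitor in 50 mM HEPES pH 7.5, 100 mM KCl, 1 mM TCEP, 5% glycerol; an enzyme-free control was included. Protein was methanol-precipitated and filtered, and products were analysed by C18 UPLC-MS with a 2-min gradient.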

[3] = molecular target: T2, Protein deacetylase HDAC6 (Homo sapiens, UniProt Q9UBN7); experiment: Inhibition of N-terminal GST tagged human recombinant HDAC6 (1 to 1215 residues) expressed in Sf9 insect cells using Z-Lys(Ac)-AMC as fluorogenic substrate preincubated for 2 hrs followed by substrate addition and measured after 90 mins by microplate reader analysis
T2 sequence (Q9UBN7 whole entry): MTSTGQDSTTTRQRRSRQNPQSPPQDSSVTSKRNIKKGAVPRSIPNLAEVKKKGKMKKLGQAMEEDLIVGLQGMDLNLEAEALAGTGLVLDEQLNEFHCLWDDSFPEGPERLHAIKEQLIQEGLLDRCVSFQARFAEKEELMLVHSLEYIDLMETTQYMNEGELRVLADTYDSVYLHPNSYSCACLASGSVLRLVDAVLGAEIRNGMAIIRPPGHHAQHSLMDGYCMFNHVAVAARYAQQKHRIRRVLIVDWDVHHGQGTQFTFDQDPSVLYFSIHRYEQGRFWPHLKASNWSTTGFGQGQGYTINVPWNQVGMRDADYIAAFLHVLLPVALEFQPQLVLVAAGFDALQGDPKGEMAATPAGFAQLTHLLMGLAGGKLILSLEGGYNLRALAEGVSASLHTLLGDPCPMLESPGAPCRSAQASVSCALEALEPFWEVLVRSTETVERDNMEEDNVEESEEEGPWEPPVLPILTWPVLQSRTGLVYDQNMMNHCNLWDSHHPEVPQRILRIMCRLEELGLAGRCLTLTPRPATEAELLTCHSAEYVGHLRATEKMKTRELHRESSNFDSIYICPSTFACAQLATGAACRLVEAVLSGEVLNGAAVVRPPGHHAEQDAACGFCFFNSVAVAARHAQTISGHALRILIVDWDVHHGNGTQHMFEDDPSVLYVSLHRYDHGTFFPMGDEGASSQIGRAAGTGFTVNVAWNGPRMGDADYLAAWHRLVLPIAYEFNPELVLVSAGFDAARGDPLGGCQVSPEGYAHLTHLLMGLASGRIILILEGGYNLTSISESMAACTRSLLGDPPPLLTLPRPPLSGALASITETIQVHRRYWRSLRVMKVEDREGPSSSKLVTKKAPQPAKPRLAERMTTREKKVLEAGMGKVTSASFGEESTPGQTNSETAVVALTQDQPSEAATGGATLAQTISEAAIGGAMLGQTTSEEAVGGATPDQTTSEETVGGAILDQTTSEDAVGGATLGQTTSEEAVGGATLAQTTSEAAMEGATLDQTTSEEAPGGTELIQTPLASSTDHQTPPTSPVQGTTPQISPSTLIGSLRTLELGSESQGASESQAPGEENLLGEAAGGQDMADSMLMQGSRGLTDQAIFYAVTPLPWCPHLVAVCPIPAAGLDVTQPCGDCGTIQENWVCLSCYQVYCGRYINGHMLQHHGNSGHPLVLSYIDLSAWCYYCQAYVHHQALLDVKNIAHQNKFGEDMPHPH

[4] = system: T1, Histone deacetylase 6 (Danio rerio), F8W4B7 [H574A]; experiment: Irreversible inhibition of Danio rerio HDAC6 H574A mutant catalytic domain 2 assessed as enzyme catalysed ring opening by measuring reduction in 2-(Benzylamino)-N'-(2,2-difluoroacetyl)pyrimidine-5-carbohydrazide formation at 100 uM incubated overnight by LC-MS analysis; summary of the method: as §1
[5] = system: T1, Histone deacetylase 6 (Danio rerio), F8W4B7 [H574A]; experiment: Irreversible inhibition of Danio rerio HDAC6 H574A mutant catalytic domain 2 assessed as enzyme catalysed ring opening by measuring reduction in 2-(benzylamino)-N'-(2,2,2-trifluoroacetyl)pyrimidine-5-carbohydrazide formation at 100 uM incubated overnight by LC-MS analysis; summary of the method: as §1

Chain of Histone deacetylase 4 (Homo sapiens) (P56524 whole entry, the tested form may be a part): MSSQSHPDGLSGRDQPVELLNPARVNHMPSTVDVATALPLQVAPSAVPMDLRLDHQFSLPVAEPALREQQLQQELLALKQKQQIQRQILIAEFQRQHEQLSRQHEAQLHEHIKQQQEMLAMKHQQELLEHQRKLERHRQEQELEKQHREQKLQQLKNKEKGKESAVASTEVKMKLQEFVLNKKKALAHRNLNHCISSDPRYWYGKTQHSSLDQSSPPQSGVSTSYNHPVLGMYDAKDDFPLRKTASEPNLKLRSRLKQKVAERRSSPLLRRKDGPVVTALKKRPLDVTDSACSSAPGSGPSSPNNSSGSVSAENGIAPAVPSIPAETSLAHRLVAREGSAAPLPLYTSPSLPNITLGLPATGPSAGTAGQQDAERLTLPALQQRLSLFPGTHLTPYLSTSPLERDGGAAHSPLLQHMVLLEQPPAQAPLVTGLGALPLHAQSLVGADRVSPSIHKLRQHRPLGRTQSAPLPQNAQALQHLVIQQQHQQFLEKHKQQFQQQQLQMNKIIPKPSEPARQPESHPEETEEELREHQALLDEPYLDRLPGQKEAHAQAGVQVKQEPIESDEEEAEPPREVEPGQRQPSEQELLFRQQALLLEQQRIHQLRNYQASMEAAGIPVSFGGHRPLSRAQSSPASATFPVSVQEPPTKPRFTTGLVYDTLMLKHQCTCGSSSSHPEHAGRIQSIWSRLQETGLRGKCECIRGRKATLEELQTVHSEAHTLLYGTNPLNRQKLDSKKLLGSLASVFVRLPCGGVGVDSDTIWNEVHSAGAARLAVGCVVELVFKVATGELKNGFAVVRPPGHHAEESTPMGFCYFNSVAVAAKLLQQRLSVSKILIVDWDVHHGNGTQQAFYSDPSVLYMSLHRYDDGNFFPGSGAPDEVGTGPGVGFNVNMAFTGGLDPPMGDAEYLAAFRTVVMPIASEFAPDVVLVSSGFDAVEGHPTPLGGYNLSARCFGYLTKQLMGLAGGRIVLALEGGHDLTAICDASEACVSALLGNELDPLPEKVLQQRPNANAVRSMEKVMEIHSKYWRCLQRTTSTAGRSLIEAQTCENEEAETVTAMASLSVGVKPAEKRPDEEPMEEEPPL

| SMILES | inhibition [1] [%] | inhibition [2] | IC50 [3] [nM] | inhibition [4] | inhibition [5] |
| --- | --- | --- | --- | --- | --- |
| FC(F)(F)c1nnc(-c2cnc(NCc3ccccc3)nc2)o1 | < 15 | Active | 601 | Active | Active |
| FC(F)c1nnc(-c2cnc(NCc3ccccc3)nc2)o1 | < 15 | Active | 129 | Active | Active |
